Hsp70 act: switches on Hsp70 transcription; HeLa Hsp70 promoter luciferase reporter, luminescence; scaled: vehicle 0, proteasome-inhibitor control 100%; 200,000 compounds, 0.04% hits; activation, % at 10 µM;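 active = activation above the mean across all tested compounds plus 3 SD, cutoff set per campaign, cut at about 5.5% in these data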;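 also: 100% = MG132 at 30 µM as the positive control and 0% = DMSO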
HSF1 inhib: HSF1 inhibition | NIH3T3-HGL HSE-luciferase, MG132-induced, luminescence 8 h; hits give low values | activity change, negative = inhibition, % at 7.5 µM (by protocol) | 300,000 compounds, 0.77% hits;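 active = more than half of replicate wells show activity change below -50%, luminescence cut by over half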;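 also: luciferase reports HSF-1 transcriptional activity via heat shock element; 0% = median of DMSO wells and -100% = zero luminescence signal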
HSP90 inh: inhibitors of HSP90 luciferase refolding in rabbit reticulocyte lysate; AID 1789; 290,000 compounds, 0.91% hits; luciferase refolding luminescence, 3 h; inhibition, % at 5.6 µM;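 active = inhibition above the screen-wide mean plus 3 SD, computed separately per campaign, cut at about 16% in these data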;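 also: 0% = DMSO wells and 100% = 60 µM geldanamycin wells; inhibitors lower the luminescence because luciferase stays unfolded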
Tb hexokinase: T. brucei hexokinase 1 inhibition | 220,000 compounds, 0.11% hits | recombinant TbHK1, G6PDH-coupled NADH A340 | inhibition, % at 10 µM;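 active = inhibition of 50% or more in the single-dose primary screen; inactive = inhibition below 50%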
HSF1 activator: increases HSF-1 driven luciferase reporter signal; NIH3T3-HGL HSF-1 luciferase reporter, MG132, 8 h; 100% = twice DMSO control signal; activation, % at 9 µM; 300,000 compounds, 1.7% hits; AID 504408;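 active = mean replicate activation of at least 50% with a set share of replicates each reaching 50%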;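 also: 0% = median of the neutral control wells and 100% = twice that signal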
HKDC1 inh: blocks human hexokinase HKDC1 activity | recombinant HKDC1, G6PDH/diaphorase resazurin coupled fluorescence | inhibition, % at 20 µM | 340,000 compounds, 0.16% hits | AID 493160;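 active = inhibition above about 35% when tested at 20 µM, limit read from the data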;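 also: plate controls were DMSO wells with enzyme for no effect and DMSO wells lacking enzyme for full effect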
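Test system: HK5 enzyme. Quantity: 5 µg/mL HK5 final. Reagent: glucose and ATP substrates. Schedule: 90 min reaction incubation at room temperature, dark. Technique: resazurin-to-resorufin fluorescence via G6PDH and diaphorase coupling, 525/613 nm. Control set: DMSO wells with and without enzyme mix.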
The depositor's hits bear a star; . = no result given. Rows were chosen to be rich in hits. Some 3.1% of all compounds tested hit in one or more screens of this group.

SMILES	Hsp70 act	HSF1 inhib	HSP90 inh	Tb hexokinase	HSF1 activator	HKDC1 inh
O=C1CCc2ccccc2N1	.	1	0	-11	-13	-7
Oc1c(Cl)cc(Cl)cc1/C=C/c1ccc2cccc(O)c2n1	1	9	-3	-16	14	-8
Cc1ccc(Sc2nc(-c3ccccc3)nnc2C(F)(F)F)cc1	0	88	-1	-8	151*	-2
Clc1ccccc1Cn1nnc2ccccc21	.	3	-1	.	40	-3
O=C(Nc1nc(-c2ccccn2)cs1)c1ccc(S(=O)(=O)N2CCCCC2)cc1	.	-40	-2	-22	-49	.
Cc1csc(SCC(=O)Nc2ccc3[nH]c(=O)[nH]c3c2)n1	.	.	.	.	.	2
O=S(=O)(c1ccc(Cl)s1)N1CCCc2cccc(O)c21	0	70	1	3	116*	4
COc1ccccc1NC(=O)c1cnc(SCC(=O)NCC2CCCO2)n(C)c1=O (centres undefined)	.	164	.	.	171*	0
Cc1nn(C)cc1/C=N\NC(=O)c1ccc2c(c1)c(C)c(C)n2Cc1ccccc1	0	99	5	-28	128*	-2
Oc1c(Cl)cccc1C=Nc1cc(C(F)(F)F)ccc1N1CCCC1	0	-1	-1	-10	5	0
Cc1ccc(S(=O)(=O)N2CCC[C@H]2C(=O)NC2CCCCC2)cc1	.	.	.	.	.	-8
COc1ccc(-c2ccc3c(c2)S(=O)(=O)c2cccc(C(=O)N4CCN(c5c(Cl)cncc5Cl)CC4)c2C3=O)cc1OC	.	.	.	.	.	-3
CCCC(=O)Nc1ccc(C#Cc2ccccc2)cc1	0	28	-4	-5	61*	3
CCCCNC(=S)NNc1c(Cl)cc(Cl)cc1Cl	0	-72*	4	-1	-78	-1
COc1ccc(C2=NOC(C(=O)Nc3c(C)n(C)n(-c4ccccc4)c3=O)C2)cc1OC (centres undefined)	0	-73*	-1	-6	-79	-8
N#CC1=C(N)Oc2n[nH]c(-c3cccs3)c2C1c1ccncc1 (centres undefined)	0	3	1	-1	36	0
CCOc1ccc(CNC(=O)c2ccc3c(c2)N(CC)CCS3)cc1	.	34	-3	.	55*	1
CC(C)C[C@H](NC(=O)C1(c2ccccc2)CCN(C(=O)[C@H]2CSCN2C(=O)OC(C)(C)C)CC1)C(=O)O	0	-5	2	5	-1	-7
COc1ccc2c(C)cc(=O)oc2c1	.	.	.	.	.	-3
COc1ccc(OC)c(C(=O)C(=O)c2cc(OC)ccc2OC)c1	.	.	.	.	.	-2
O=C(NCCc1ccc(Cl)cc1)c1cc(S(=O)(=O)N2CCCCC2)c[nH]1	.	0	38*	.	10	3
O=C(CSc1ccc(Br)cc1)Nc1ccccc1N1CCOCC1	.	-77*	1	.	-82	-3
CN1C(=O)CSC1=S	.	22	-3	.	37	-9
O=S(=O)(c1cc(Cl)ccc1Cl)N1CCC2(CC1)OCCO2	.	-72*	2	.	-78	-7
O=C(NC1CCCC1)c1cccc2c1C(=O)c1ccc(Cl)cc1S2(=O)=O	.	.	.	.	.	1
SMILES	Hsp70 act	HSF1 inhib	HSP90 inh	Tb hexokinase	HSF1 activator	HKDC1 inh
O=C(CSCc1ccc(Br)cc1)N1CCCC1	0	15	-4	3	57*	15
Cc1cccc(OCC(=O)Nc2ccc3c(c2)nc(CN2CCCCC2)n3C)c1	.	-8	0	0	-12	-1
COc1ccc(-n2nnc3c(SCC(=O)N4CCCc5ccccc54)ncnc32)cc1	.	30	.	.	57*	1
CCOC(=O)[C@@H]1[C@H]2COc3cc(OC)ccc3[C@@H]2N2C(=O)N(c3ccc(Cl)cc3)C(=O)[C@@]12C	.	5	-4	.	-1	2
CC(C)c1nc(SCc2c(F)cccc2Cl)c2c(=O)n(C)c(=O)n(C)c2n1	0	-67*	0	2	-73	1
CCOc1ccc(NC(=O)CCCNC(=O)Cn2cnc3sc(C)c(C)c3c2=O)cc1	.	-64*	-4	.	-70	-8

Compound activity as filed in PubChem BioAssay.
